Compounds with a hit are over-represented: about 3.1% of the library has one in this group of screens.
KCNK3 block: human KCNK3 channel inhibition, primary screen | CHO-KCNK3 thallium flux, FluxOR fluorescence; hits give low values | B-score at 10 µM | AID 602410 | 0.84% of 340,000 active;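 active = B-score under library mean minus 4 SD, starting fluorescence ratio at most library mean plus 5 SD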;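 note: more negative B-score means stronger inhibition of thallium flux through KCNK3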
KCNK9 inh: human KCNK9 channel inhibition; Q9NPC2; HEK293 KCNK9, FluxOR thallium flux fluorescence; hits give low values; B-score at 10 µM; 1.2% of 310,000 active;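 active = ratio B-score over 3 SD below the library mean, with starting fluorescence within 5 SD of its mean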;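 note: negative B-score means less thallium flux so channel inhibition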
KCNQ1 block: inhibitors of human KCNQ1 potassium channel | P51787 | CHO-K1 KCNQ1, FluxOR thallium flux fluorescence; hits give high values | B-score at 10 µM | 1.3% of 310,000 active | AID 2642;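 active = compounds whose thallium flux B-score, printed positive for inhibition, exceeds three library SD while starting fluorescence stays within three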;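 note: channel opened by potassium depolarization with thallium stimulus after 20 min compound exposure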
Target sequence (P51787 whole entry, looked up): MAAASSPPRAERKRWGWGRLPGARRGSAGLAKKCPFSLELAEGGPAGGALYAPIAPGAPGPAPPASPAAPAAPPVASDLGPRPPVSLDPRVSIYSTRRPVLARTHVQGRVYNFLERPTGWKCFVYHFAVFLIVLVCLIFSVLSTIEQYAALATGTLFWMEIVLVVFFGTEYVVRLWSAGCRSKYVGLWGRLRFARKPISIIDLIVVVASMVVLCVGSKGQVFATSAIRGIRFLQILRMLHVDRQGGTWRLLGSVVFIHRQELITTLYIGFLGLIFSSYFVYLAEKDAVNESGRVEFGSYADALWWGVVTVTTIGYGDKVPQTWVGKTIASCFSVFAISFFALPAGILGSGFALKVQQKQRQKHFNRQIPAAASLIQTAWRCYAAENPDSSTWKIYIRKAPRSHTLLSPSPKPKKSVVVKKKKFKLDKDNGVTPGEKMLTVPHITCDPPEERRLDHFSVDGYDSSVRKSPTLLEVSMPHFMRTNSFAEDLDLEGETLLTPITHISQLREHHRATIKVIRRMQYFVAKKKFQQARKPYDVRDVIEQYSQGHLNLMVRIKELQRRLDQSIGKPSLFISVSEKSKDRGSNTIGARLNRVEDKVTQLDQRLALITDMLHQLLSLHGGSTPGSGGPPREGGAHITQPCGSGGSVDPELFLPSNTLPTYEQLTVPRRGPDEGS
hERG protect: shields human hERG channel from block by proarrhythmic agents | Q12809 | CHO-hERG, FluxOR thallium flux, dofetilide IC70 present | activation (rescue from dofetilide block), less the hit threshold, % at 10 µM | 0.51% of 310,000 active;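 active = activation above the mean of controls blocked by dofetilide plus 5 SD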;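 note: thallium influx through hERG after potassium depolarization seen as dye fluorescence rise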
KCNQ1 pot: human KCNQ1 channel potentiation or activation; P51787; 0.35% of 310,000 active; CHO-K1 KCNQ1, thallium flux FluxOR fluorescence; hits give high values; AID 2648; B-score at 10 µM;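 active = fluorescence ratio B-score, a plate-corrected score, at least three library SD, with initial intensity B-score within 5 SD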
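Material: CHO-K1 cells stably expressing KCNQ1. Medium: assay buffer for compound exposure, DMSO matched across wells. Reagent: K+/Tl+ depolarizing stimulus. Compound dosing: single-concentration screen. Times: 37 °C overnight plating, 90-min dark dye load, 20-min compound pretreatment. Technique: FluxOR Tl+ flux fluorescence.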
KCNK9 block conf: confirmation of human KCNK9 potassium channel inhibitors | shares compounds with KCNK9 inh | HEK293 KCNK9 cells, FluxOR thallium flux fluorescence | inhibition, % at 10 µM | 43% of 4,900 active | AID 492992;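 active = thallium signal inhibited by more than 5 SD of the compound-free buffer control wells, on both duplicate plates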;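 note: 0% = assay buffer control wells without compound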
Kir21 sel: tests whether KCNK9 modulators also affect mouse Kir2.1; shares compounds with KCNK9 inh; inhibition, % at 10 µM; AID 492993; 4% of 4,900 active; Kir2.1 cells, FluxOR thallium flux fluorescence;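 active = thallium signal drop more than 5 SD beyond the mean of the no-compound control wells, seen in both duplicate plates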;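 note: signal is fluorescence rise after thallium addition divided by baseline fluorescence; plate controls were assay buffer only for no effect and full block by chlorpromazine control for full effect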
KCNK9 uninduced: second counter-screen for KCNK9 modulators: effect in non-induced cells; shares compounds with KCNK9 inh; non-induced KCNK9-HEK293, FluxOR thallium flux; inhibition, % at 10 µM; 40% of 4,900 active; AID 492997;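 active = thallium signal drop beyond 5 SD of the untreated control mean, on both duplicate plates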;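 note: plate controls were buffer only IC0 wells for no effect and SID17386958 at its maximal inhibitory level for full effect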
* hit, by the source's call; i = inactive; . = no result shown.

SMILES	KCNK3 block	KCNK9 inh	KCNQ1 block	hERG protect	KCNQ1 pot	KCNK9 block conf	Kir21 sel	KCNK9 uninduced
COc1ccc(CN(C)C(=O)C2CCN(S(=O)(=O)c3cccs3)CC2)cc1F	i	.	.	.	.	.	.	.
S=C(NCc1ccccc1)Nc1cccc2cnccc12	i	i	i	-6.8	i	.	.	.
Cc1cccn2c(=O)c3cc(C#N)c(=NC(=O)c4ccco4)n(Cc4ccco4)c3nc12	i	i	i	-3.5	i	.	.	.
S=C1NCC(c2ccccc2)S1 (configuration not stated)	i	.	.	.	.	.	.	.
OC(COc1ccc(Cl)cc1)CN1CCN(c2cccc(Cl)c2)CC1 (configuration not stated)	i	i	i	-19.9	i	i	i	i
C=CC[C@@H]1C=C[C@H](O/N=C/[C@@H](NS(=O)(=O)c2ccc(C)cc2)[C@H](C)/C=C/CC(=O)OC)[C@@H](CO)O1	.	i	i	-4.8	i	.	.	.
COc1c(Cl)cc(Cl)cc1C(=O)n1nc(C)cc1C	i	i	i	-5.2	i	i	i	i
CCOC(=O)N/N=C/c1cc(C)n(-c2ccccc2)c1C	i	i	i	-14.5	i	.	.	.
Clc1ccc(Cn2ncc3c(N4CCCC4)ncnc32)cc1	i	i	i	-4.0	i	.	.	.
COc1ccc(-c2nc(-c3ccccc3)c(-c3cc([N+](=O)[O-])ccc3C)[nH]2)cc1OC	i	-12.2*	14*	-7.3	i	54.5%*	i	33.0%*
CC(C(=O)N1CCc2ccccc21)N1CCN(c2cccc(C(F)(F)F)c2)CC1 (configuration not stated)	i	i	i	-9.5	i	i	i	i
Cc1ccc(C2CC2C(=O)NNC(=S)Nc2ccc(Cl)cc2)cc1 (configuration not stated)	i	i	10*	-15.7	i	i	i	i
O=S(=O)(c1ccccc1)N(CC(O)Cn1c2ccccc2c2ccccc21)c1ccccc1 (configuration not stated)	i	-11*	i	-12.6	i	40.5%*	i	25.0%*
Cn1nc(-c2ccc(N3CCCCC3)c(NC(=O)c3ccco3)c2)c2ccccc2c1=O	i	-15*	i	-13.0	i	73.0%*	i	36.0%*
COc1cc(C(=O)Nc2cc3c(cc2N2CCCCC2)n(C)c(=O)n3C)cc(OC)c1OC	i	-19.6*	i	-7.1	i	67.0%*	i	i
CCOC(=O)c1nnn(-c2nonc2-n2cccc2)c1CCl	i	i	i	-10.4	i	.	.	.
COc1ccc(C(c2nnnn2C(C)(C)C)N2CCN(C(=O)c3ccco3)CC2)cc1 (configuration not stated)	i	i	i	-9.1	i	.	.	.
O=c1c2ccccc2nc(-c2ccc(Cl)cc2Cl)n1O	i	i	i	-5.6	i	.	.	.
COc1ccccc1N1CCN(CCN2C(=O)CC(=C3c4ccccc4-c4ccccc43)C2=O)CC1	.	i	i	-12.3	i	i	i	i
C=CCC(=O)N(CC)CC1CCCN(CCc2cccc(F)c2)C1 (configuration not stated)	i	-9.05*	i	0.2	i	i	i	i
NC(=S)n1[nH]c(-c2ccc([N+](=O)[O-])cc2)c(N=Nc2cccc(Cl)c2)c1=O	i	i	i	-9.9	8*	i	i	i
COC(=O)c1ccc(N2CCN(C)CC2)c(NC(=O)c2ccc(-c3ccc(Cl)cc3)o2)c1	i	i	i	-9.6	i	.	.	.
Cc1cccc(N2CCN(C(=O)COc3cccc4c3OC(C)(C)C4)CC2)c1C	i	-8.7*	i	-8.7	i	25.0%*	i	i
CCC(C)NC(=O)CSc1nc2cc(S(=O)(=O)N3CCOCC3)ccc2n1CC (configuration not stated)	i	i	i	-16.6	i	.	.	.
C=CCn1c(C)c(C(C)=O)c(N2CCN(C(c3ccccc3)c3ccccc3)CC2)nc1=S	i	-8.15*	i	-23.9	i	37.0%*	i	i
SMILES	KCNK3 block	KCNK9 inh	KCNQ1 block	hERG protect	KCNQ1 pot	KCNK9 block conf	Kir21 sel	KCNK9 uninduced
Cc1ccc(C(C)NC(=O)c2cccs2)cc1 (configuration not stated)	i	i	i	-6.2	i	.	.	.
Cc1ccc(OCc2cc(C(=O)N3CCC(c4ccccc4Cl)C3)no2)cc1C (configuration not stated)	i	i	i	-4.9	i	i	i	i
CCOC(=O)N1CCN(C(=O)/C(=C/c2cccc3ccccc23)NC(=O)c2ccc(OC)c(OC)c2)CC1	i	i	i	-11.9	i	.	.	.
COc1ccc(N2Cc3cccc(C(=O)NC(C)CCc4ccco4)c3C2=O)cc1 (configuration not stated)	-9.92*	-15.8*	i	-14.1	i	57.0%*	i	33.5%*
Cc1cccc(N2C(=O)C3CCC(c4ccccc4)CC3C2=O)c1 (configuration not stated)	i	i	i	-0.8	i	i	i	i
COc1cccc(NS(=O)(=O)c2ccc(-n3cccn3)cc2)c1	i	i	i	-5.6	i	.	.	.
COc1ccc(C(=O)NCc2ccc(N3CCN(C(=O)OC(C)(C)C)CC3)cc2)cc1	i	i	i	1.4	i	i	i	i
COc1ccccc1C/C(N)=N/OC(=O)COc1ccc2ccccc2c1	i	i	i	-5.4	i	i	i	i
Cc1cc(C)c(OCC(=O)OC(C)C(=O)N2CCc3ccccc32)c(C)c1 (configuration not stated)	i	i	i	-12.8	i	.	.	.
O=C(NC(=S)N1CCN(C/C=C/c2ccccc2)CC1)c1cccnc1	i	i	i	-9.8	i	.	.	.
CNC(=O)c1ccc(OCc2ccccc2)c(OC)c1	i	.	.	.	.	.	.	.
CCOC(=O)[C@H]1[C@H]2COc3ccc(Br)cc3[C@@H]2N2C(=O)CN(Cc3ccco3)C(=O)[C@@]12C	i	.	.	.	.	.	.	.
O=C(NC(=S)Nc1ccccc1N1CCCCC1)c1ccc(-c2cccc([N+](=O)[O-])c2)o1	i	i	i	-8.7	i	.	.	.
CCOC(=O)C1CCN(Cc2cc(=O)oc3cc(C)c(Cl)cc23)CC1	i	i	i	-3.1	i	i	i	i
O=C(O)c1ccc(CSc2nc(-c3ccccc3)cc(C(F)(F)F)n2)cc1	i	i	i	-5.9	i	i	i	i
COc1cccc(CNC(=O)C23CN(Cc4ccccc4)CC2C(c2ccc([N+](=O)[O-])cc2)=NO3)c1 (configuration not stated)	i	i	i	-5.2	i	i	i	i
CN(C)CCCNc1nc(-c2ccccc2)nc2ccccc12	i	i	i	-10.5	i	.	.	.

Bioassay records as filed in PubChem.
